Here are results for 39 molecules from ChEMBL document CHEMBL1152589, “Identification and characterization of novel sirtuin inhibitor scaffolds” (Bioorg Med Chem, 2009).

Calls of active or inactive are those of the source. The rule behind the calls is not given here. Some results are limits rather than exact numbers.

Assay [1] addresses T1, NAD-dependent protein deacetylase HST2 (Saccharomyces cerevisiae S288c, UniProt P53686). Description: Inhibition of yeast Hst2 by fluorimetric assay.
Assay [2] deals with NAD-dependent protein deacetylase HST2 (Saccharomyces cerevisiae S288c) (UniProt P53686). Description: Inhibition of yeast Hst2 assessed as residual activity at 500 uM by fluorimetric assay relative to control.
Assay [3] has the same target. The experiment in a line: Inhibition of yeast Hst2 assessed as residual activity at 50 uM by fluorimetric assay relative to control.
Assay [4] has as its target T2, NAD-dependent protein deacetylase sirtuin-2 (Homo sapiens) (UniProt Q8IXJ6).
T2 sequence (whole entry): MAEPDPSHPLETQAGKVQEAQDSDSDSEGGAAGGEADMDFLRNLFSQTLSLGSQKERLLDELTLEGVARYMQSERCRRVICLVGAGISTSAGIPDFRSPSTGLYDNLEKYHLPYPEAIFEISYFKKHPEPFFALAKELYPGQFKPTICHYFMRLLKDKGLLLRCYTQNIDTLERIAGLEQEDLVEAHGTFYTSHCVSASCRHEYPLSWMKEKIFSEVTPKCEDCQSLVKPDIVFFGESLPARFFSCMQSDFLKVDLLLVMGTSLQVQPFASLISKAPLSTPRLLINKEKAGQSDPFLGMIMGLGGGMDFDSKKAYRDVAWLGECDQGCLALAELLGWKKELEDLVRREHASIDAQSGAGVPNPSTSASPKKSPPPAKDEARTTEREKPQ
The experiment in a line: Inhibition of human SIRT2 by fluorogenic assay. On the set-up: concentration or dose not given beside the values. Put shortly: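 Human SIRT2 isoform II construct with extra N-terminal residues, expressed in E. coli BL21-Gold (DE3) as a His6 fusion. Purified by Ni-NTA, with the tag removed by thrombin, then Q sepharose and Superdex-200 gel filtration. Assayed by fluorigenic deacetylation of Fluor de Lys-SIRT1 substrate.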

The target in assay [5] is NAD-dependent histone deacetylase SIR2 (Saccharomyces cerevisiae S288c) (UniProt P06700). The experiment in a line: Inhibition of Sir2 in Saccharomyces cerevisiae inserted URA3 reporter gene assessed as reduction of […] resistance at 40 uM by telomere silencing assay. Background: In a reporter assay the amount or activity of a reporter protein is the signal.
The target of assay [6] is T3, NAD-dependent protein deacetylase sirtuin-1 (Homo sapiens, UniProt Q96EB6).
T3 sequence (Q96EB6 whole entry): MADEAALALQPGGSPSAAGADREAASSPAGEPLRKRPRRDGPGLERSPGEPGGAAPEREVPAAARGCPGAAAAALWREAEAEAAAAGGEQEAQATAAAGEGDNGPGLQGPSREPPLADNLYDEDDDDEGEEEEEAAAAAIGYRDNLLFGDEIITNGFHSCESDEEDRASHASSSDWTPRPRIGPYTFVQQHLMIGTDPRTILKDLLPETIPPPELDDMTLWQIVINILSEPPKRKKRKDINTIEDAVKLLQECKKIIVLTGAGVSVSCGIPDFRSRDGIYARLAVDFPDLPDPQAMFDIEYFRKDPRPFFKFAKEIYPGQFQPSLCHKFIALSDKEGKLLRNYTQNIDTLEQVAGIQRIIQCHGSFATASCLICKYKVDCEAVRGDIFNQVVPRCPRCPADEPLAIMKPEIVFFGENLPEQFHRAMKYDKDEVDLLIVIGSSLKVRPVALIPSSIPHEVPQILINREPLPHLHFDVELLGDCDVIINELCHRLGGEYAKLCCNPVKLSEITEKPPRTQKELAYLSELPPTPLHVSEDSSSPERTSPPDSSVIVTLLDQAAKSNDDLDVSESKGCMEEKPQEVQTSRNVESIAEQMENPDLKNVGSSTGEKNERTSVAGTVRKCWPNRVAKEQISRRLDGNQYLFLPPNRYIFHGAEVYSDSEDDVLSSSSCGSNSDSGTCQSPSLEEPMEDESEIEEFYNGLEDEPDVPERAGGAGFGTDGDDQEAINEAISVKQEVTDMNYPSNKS
Description: Inhibition of human full length SIRT1 expressed in DE3 cells by fluorimetric assay. The class given is cell-based.

Assay [7] concerns the target T1, NAD-dependent protein deacetylase HST2. The experiment in a line: Mixed inhibition of yeast Hst2 using Acetyl-lysine substrate.
The target of assay [8] is NAD-dependent histone deacetylase SIR2 (Saccharomyces cerevisiae S288c) (UniProt P06700). The experiment in a line: Inhibition of Sir2 in Saccharomyces cerevisiae inserted URA3 reporter gene assessed as reduction of […] resistance at 10 uM by telomere silencing assay.
For assay [9] the target is unchanged. The experiment in a line: Inhibition of Sir2 in Saccharomyces cerevisiae inserted URA3 reporter gene assessed as reduction of […] resistance at 1 mM by telomere silencing assay.

Chain of NAD-dependent histone deacetylase SIR2 (Saccharomyces cerevisiae S288c) (P06700 whole entry): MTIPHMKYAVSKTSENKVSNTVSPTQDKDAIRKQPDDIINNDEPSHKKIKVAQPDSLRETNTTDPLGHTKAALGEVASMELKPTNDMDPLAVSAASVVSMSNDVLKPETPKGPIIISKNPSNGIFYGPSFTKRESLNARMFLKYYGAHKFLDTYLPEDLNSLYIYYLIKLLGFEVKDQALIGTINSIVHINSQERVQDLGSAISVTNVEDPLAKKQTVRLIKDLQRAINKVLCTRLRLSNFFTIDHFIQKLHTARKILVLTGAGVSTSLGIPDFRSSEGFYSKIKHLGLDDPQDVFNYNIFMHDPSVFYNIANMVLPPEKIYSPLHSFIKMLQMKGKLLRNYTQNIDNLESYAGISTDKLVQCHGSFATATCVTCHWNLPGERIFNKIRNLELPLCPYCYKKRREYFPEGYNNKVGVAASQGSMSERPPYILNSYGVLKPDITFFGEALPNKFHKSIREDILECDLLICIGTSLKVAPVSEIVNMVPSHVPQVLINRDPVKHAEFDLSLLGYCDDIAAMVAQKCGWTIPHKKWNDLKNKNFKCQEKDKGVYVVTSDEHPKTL
T1 sequence (P53686 whole entry): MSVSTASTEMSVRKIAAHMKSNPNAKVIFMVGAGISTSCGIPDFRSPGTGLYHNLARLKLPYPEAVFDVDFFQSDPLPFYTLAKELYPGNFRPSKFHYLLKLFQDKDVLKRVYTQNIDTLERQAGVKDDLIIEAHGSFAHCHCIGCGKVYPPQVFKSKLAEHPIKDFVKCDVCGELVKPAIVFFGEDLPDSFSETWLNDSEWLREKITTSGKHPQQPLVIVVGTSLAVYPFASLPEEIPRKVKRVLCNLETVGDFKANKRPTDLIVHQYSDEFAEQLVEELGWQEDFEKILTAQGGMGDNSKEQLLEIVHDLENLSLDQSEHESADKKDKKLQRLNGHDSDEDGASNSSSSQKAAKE
Chain of NAD-dependent protein deacetylase HST2 (Saccharomyces cerevisiae S288c) (P53686 whole entry): as above

Consider `O=C1c2ccccc2C(=O)N1CCBr`, for which the IC50 result in [1] is listed as “Not Active”.
As to `Cc1ccc(OCCCC(=O)Oc2ccc3c(C)cc(=O)oc3c2)cc1`, the Activity in assay [2] was 57%; in assay [3] it was 99%.
For the molecule `COCC#CC1c2cc(O)c(OC)cc2CCN1C` (centres undefined), the Activity in [4] was found to be 92.1%.
With `Cc1cc(Cl)c(O)c(Cc2c(O)c(Cl)cc(Cl)c2Cl)c1Cl`, in assay [4], the Activity is 18.5%. Further, the IC50 in [1] (read-out: IC50) worked out at 12.5 µM; in [6] it was 34 µM. For the same molecule, the result in assay [5] and in assay [8] was Active. Further, the inhibition constant Ki in assay [7] came to 2.5 µM.
With `C#C[C@@H]1c2cc(O)c(OC)cc2CCN1C`, the Activity in assay [2] worked out at 74%; in assay [3] it was 97%.
Turning to `Nc1ccc2c(c1)C(=O)N(CCC(=O)O)C2`, the half-inhibitory concentration (IC50) entry in assay [1] is “Not Active”.
As to `Cc1cccc(OCC(=O)Oc2ccc3c(C)cc(=O)oc3c2)c1`, the results for the Activity in assay [2] and in assay [3] were 13% and 90%, respectively.
In the case of `O=C(O)CCN1C(=O)c2cc(Cl)c(Cl)cc2C1=O`, the 50% inhibitory concentration (IC50) result in [1] is given as “Not Active”.
For `Cc1ccc(OCCCC(=O)Oc2ccc3c(c2)CCC3)c(C)c1`, the Activity in assay [2] worked out at 49%; in assay [3] it was 93%.
The like results for `Cc1ccc(OCCCC(=O)Oc2ccc3c(C)cc(=O)oc3c2)c(C)c1` were, in that order, 51% and 90%.
For the molecule `O=C(O)CCCN1C(=O)c2ccccc2C1=O`, in assay [1], the IC50 result was “Not Active”.
With `COCCCC1c2cc(O)c(OC)cc2CCN1C` (centres undefined), the figures for the Activity in [2] and in [3] were 92% and 99%, respectively.
The like results for `C#C[C@H]1c2cc(O)c(OC)cc2CCN1C` were, in that order, 70% and 96%.
The like results for `Cc1c(Cl)c(=O)oc2cc(OC(=O)CCNC(=O)Oc3ccccc3)ccc12` were, in that order, 74% and 100%.
Consider `O=C(O)CCN1Cc2ccccc2C1=O`, for which the Activity in [4] came out at 89%. In addition, the result in assay [9] was Active. Besides, the IC50 in [1] (read-out: IC50) was determined as 19.9 µM.
As for `CCc1ccc(OCCCC(=O)Oc2ccc3c(C)cc(=O)oc3c2)cc1`, the figures for the Activity in assay [2] and in [3] were 53% and 86%, respectively.
Taken in the same sequence, the figures for `COc1cc2c(cc1O)CN(C)CC2` were 98% and 100%.
Consider `O=C(O)CCN1C(=O)c2ccc(-c3nc4ccccc4c(=O)o3)cc2C1=O`, for which, in assay [1], the concentration for half-maximal inhibition (IC50) entry is on record as “Not Active”.
Take `Cc1c(Cl)c(=O)oc2cc(OC(=O)CCCOc3ccc(Cl)cc3Cl)ccc12`: the Activity in assay [2] is 68%; in assay [3], 90%.
In the case of `NC(=O)C1CCCCc2c1[nH]c1ccc(Cl)cc21` (centres undefined), in assay [1] (read-out: IC50), the half-inhibitory concentration (IC50) worked out at 1.3 µM.
For `Cc1ccc2[nH]c3c(c2c1)CCCCC3C(N)=O` (centres undefined), the half-maximal inhibitory concentration (IC50) in assay [1] (read-out: IC50) came out at 14.5 µM; in assay [6], 0.64 µM.
Turning to `Cn1cc(C2=C(c3cn(CCCSC(=N)N)c4ccccc34)C(=O)NC2=O)c2ccccc21` [BISINDOLYLMALEIMIDE IX], in [1] (read-out: IC50), the IC50 was 20 µM.
Consider `C#CC1c2cc(O)c(OC)cc2CCN1C` (centres undefined), for which the values for the Activity in [2] and in [3] were 86% and 100%, respectively.
As to `O=C1CCc2c(ccc3ccccc23)O1` [SPLITOMICIN], in assay [1] (read-out: IC50), the IC50 is more than 600 µM.
In assay [4], `NC(=O)c1cccnc1` returned an Activity of 26%.
For the molecule `Cc1cc(=O)oc2cc(OC(=O)COc3ccccc3)ccc12`, the Activity in assay [2] is 45%; in assay [3] it was 91%.
For the molecule `C[S+]([O-])CCC(C(=O)O)N1C(=O)c2ccccc2C1=O` (centres undefined), the IC50 result in assay [1] is recorded as “Not Active”.
Consider `COc1ccc(OCCCC(=O)Oc2ccc3c(c2)CCC3)cc1`, for which the Activity in [2] was 58%; in assay [3], 95%.
Turning to `COCC#CC1(C)c2cc(O)c(OC)cc2CCN1C` (centres undefined), the Activity in assay [2] and in assay [3] was 100% each time.
With `COC/C=C/C1c2cc(O)c(OC)cc2CCN1C` (centres undefined), the Activity came out at 94% in assay [2] and 97% in assay [3].
Take `COc1ccc(OCCCC(=O)Oc2ccc3c(C)cc(=O)oc3c2)cc1`: the Activity in [2] is 35%; in [3], 93%.
The like results for `Cc1cc(Cc2cc(C)c(O)c(C)c2)cc(C)c1O` were, in that order, 43% and 89%.
In the case of `CN(C)CCCCC(=O)Nc1ccc(NC(=S)NC(=O)c2ccc(C(C)(C)C)cc2)cc1`, the 50% inhibitory concentration (IC50) in [1] (read-out: IC50) is more than 100 µM.
With `CC(C)C(=O)CCN1C(=O)c2ccccc2C1=O`, in assay [1], the 50% inhibitory concentration (IC50) result is recorded as “Not Active”.
On to `COCC#CC1c2cc(O)c(OC)cc2CCN1Cc1ccc(OC)cc1` (centres undefined), for which the IC50 in [1] (read-out: IC50) amounted to 260 µM.
With `Nc1cccc(Cc2cccc(N)c2)c1`, the Activity in [2] and in [3] was 100% in each case.
With `OC(c1ccccc1)c1ccc(C(F)(F)F)cc1` (centres undefined), the figures for the Activity in assay [2] and in assay [3] were 81% and 100%, respectively.
The like results for `Oc1ccc(Cc2ccccc2)cc1` were, in that order, 88% and 100%.
Taken in the same sequence, the figures for `Oc1c(Cc2ccccc2Cl)ccc2cccnc12` were 100% and 100%.

As usually defined, the IC50 is the concentration that inhibits the measured activity by half. One may read the Ki as a measure of affinity in units of concentration, obtained from inhibition or displacement.
